{"source": "ChEMBL document CHEMBL4765374", "about": "“8-Alkynyl-3-nitroimidazopyridines display potent antitrypanosomal activity against both T. b. brucei and cruzi” (Eur J Med Chem, 2020)", "key": {"[1]": {"experiment": "Microsomal stability in CD-1 mouse liver microsomes assessed as half life measured after 40 mins in presence of NADPH by LC-MS/MS analysis", "type": "ADME, Microsome", "in_short": "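Female CD-1 mouse microsomes incubated in duplicate at 37 °C in 50 mM phosphate buffer, pH 7.4, with MgCl₂, NADP, glucose-6-phosphate and G6P dehydrogenase. […] Propranolol as reference.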"}, "Leishmania donovani [2]": {"tested_on": "Leishmania donovani", "experiment": "Antileishmanial activity against wild type Leishmania donovani BOB (MHOM/SD/62/1S-CL2D) promastigotes incubated for 72 hrs by resazurin dye based assay", "type": "functional, organism-based", "in_short": "(§1)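 Clonal L. donovani LdBOB promastigotes grown at 26 °C in modified M199; NTR1- and NTR2-overexpressing lines maintained with nourseothricin (100 µg/mL). Triplicate 10 mL cultures seeded at 5×10^4 parasites/mL with drug for 72 h; 200 µL aliquots then given 50 µM resazurin, fluorescence (ex 528/em 590 nm) after 4 h more. EC50 from slope-factor equation; experiments repeated at least twice, mean plus standard deviation.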"}, "[3]": {"experiment": "Cytotoxicity against human HepG2 cells assessed as reduction in cell viability after 72 hrs by MTT assay", "type": "cell-based"}, "[4]": {"experiment": "Effective permeability of the compound at pH 7.4 incubated for 4 hrs by PAMPA-BBB assay", "type": "ADME", "conditions": "read-out: permeability", "in_short": "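Compound diluted from a 20 mM DMSO stock to 100 µM in Prisma HT buffer pH 7.4 and placed in the donor wells. Acceptor membrane coated with BBB-1 lipid, with Brain Sink Buffer in the acceptor wells. Plates incubated 4 h at room temperature without stirring, then read by UV-visible spectra to give Pe. Corticosterone and theophylline served as high and low permeability standards; n=6.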"}, "[5]": {"experiment": "Thermodynamic solubility of the compound in phosphate buffer at pH 7.4 by shake flask method", "type": "physicochemical", "conditions": "read-out: Therm_solubility", "in_short": "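Miniaturized shake-flask method: a 20 mM DMSO stock was diluted into phosphate buffer pH 7.4 (n=3), sonicated and shaken for 24 h at room temperature, then centrifuged. Supernatant was mixed 1:1 with acetonitrile and quantified by UV spectrophotometry at the compound's λmax against a calibration curve.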"}, "[6]": {"experiment": "AUC (0 to infinity) in Swiss albino mouse at 100 mg/kg, po", "type": "ADME, organism-based", "set-up": "time infinity, route oral, dose 100 mg/kg", "conditions": "in vivo", "in_short": "(§2)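 Female Swiss mice, 8 weeks, 30-32 g, given a single oral gavage at 100 mg/kg as a suspension in 5% Tween 80/95% carboxymethylcellulose 0.5% in water. Blood (100 µL) was extracted with ACN containing ornidazole as internal standard plus QuEChERS salts, then quantified by positive-ESI LC-MS/MS on a C8 column against whole-blood calibration standards (5 to 1,000 ng/mL).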"}, "[7]": {"experiment": "Genotoxicity in Salmonella typhimurium at 2.5 mM incubated for 48 hrs by Ames test", "type": "toxicity", "conditions": "salmonella enterica subsp. enterica serovar typhimurium, 2500 µM", "in_short": "(§3)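 Liquid pre-incubation Ames test using S. typhimurium TA97a, TA98, TA100 and TA102 grown overnight in nutrient broth. Cultures were incubated with compound (5-50 mM DMSO stock) and 4% S9 mix for 1 h at 37 °C, then plated in top agar on minimal agar for 48 h at 37 °C in the dark, in duplicate. Positive result: a two-fold rise in revertants over the spontaneous count. Benzo[a]pyrene with S9 as positive control.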"}, "THP-1": {"tested_on": "THP-1", "experiment": "Cytotoxicity against human THP-1 cells assessed as reduction in cell viability after 72 hrs by MTT assay", "type": "functional", "in_short": "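THP-1 cells at 5×10⁴ cells/mL in complete RPMI were exposed in duplicate to compounds in DMSO (final <0.5%) for 72 h at 37 °C. MTT at 0.5 mg/mL for 2 h, formazan dissolved in DMSO, absorbance read at 570 nm with 630 nm reference. CC50 from the dose-response curve, mean of three independent experiments.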"}, "Trypanosoma cruzi": {"tested_on": "Trypanosoma cruzi", "experiment": "Antitrypanosomal activity against Trypanosoma cruzi trypomastigotes infected in African green monkey Vero cells incubated for 120 hrs measured on day 6 cells followed by trypomastigotes release by haemocytometer-based light microscopy", "type": "functional, organism-based", "in_short": "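Vero cells, grown 2 days, were infected with T. cruzi CL Brener trypomastigotes at 3:1 parasites to host cells. After 24 h, free parasites were washed off and compounds added (0.1 to 25 µM, 2 to 4-fold dilutions) for 120 h at 37 °C. Trypomastigotes released into the medium by day 6 were pelleted and counted by haemocytometer. EC50 by non-linear regression; two independent experiments, each in triplicate.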"}, "[8]": {"experiment": "Selectivity index, ratio of CC50 for cytotoxicity against human HepG2 cells to EC50 for antileishmanial activity against Leishmania donovani MHOM/IN/00/DEVI promastigotes", "type": "toxicity, cell-based", "conditions": "read-out: Selectivity Index"}, "[9]": {"experiment": "Selectivity index, ratio of CC50 for human HepG2 cells to EC50 for Trypanosoma brucei brucei AnTat 1.9", "type": "toxicity", "conditions": "read-out: Selectivity Index"}, "HepG2": {"tested_on": "HepG2", "experiment": "Genotoxicity in human HepG2 cells assessed as induction of DNA damage at 20 to 30 uM incubated for 2 to 72 hrs by alkaline comet assay", "type": "toxicity, cell-based", "conditions": "hepg2, 30 µM, dose lower 20 µM, time lower 2 hrs, dose upper 30 µM, time upper 72 hrs", "in_short": "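HepG2 cells exposed for 2 or 72 h at 20 or 30 µM, then trypsinized and embedded in 0.7% low-melting agarose. Lysis 18 h at 4 °C, pH 10; alkaline electrophoresis (pH >13) for 24 min at 0.8 V/cm. Gels stained with SYBR Gold and imaged. % tail DNA is the median of 50 cells per deposit, three deposits per sample.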"}, "[10]": {"experiment": "Tmax in Swiss albino mouse at 100 mg/kg, po", "type": "ADME, organism-based", "conditions": "in vivo", "in_short": "as §2"}, "[11]": {"tested_on": "Trypanosoma brucei brucei", "experiment": "Antitrypanosomal activity against bloodstream form of wild type Trypanosoma brucei brucei S427 trypomastigotes incubated for 72 hrs", "type": "functional, organism-based", "conditions": "S427, 72 h", "in_short": "(§4)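 Bloodstream-form T. brucei 'single marker' S427 cultured at 37 °C in HMI9-T with 2.5 µg/mL G418. The NTR1-overexpressing line was kept with 2.5 µg/mL phleomycin and induced with 1 µg/mL tetracycline 48 h before testing. Triplicate cultures seeded at 1×10^5 cells/mL with inhibitor. Cell densities counted after 72 h. EC50 from slope-factor equation.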"}, "[12]": {"experiment": "Solubility of the compound in aqueous medium at highest dose", "type": "physicochemical", "conditions": "buffer"}, "[13]": {"experiment": "Cmax in Swiss albino mouse at 100 mg/kg, po", "type": "ADME, organism-based", "set-up": "route oral, dose 100 mg/kg", "conditions": "in vivo", "in_short": "as §2"}, "[14]": {"tested_on": "Trypanosoma brucei brucei", "experiment": "[…] activity against Trypanosoma brucei brucei AnTat 1.9 measured after 74 hrs by Alamar blue assay", "type": "functional, organism-based", "conditions": "AnTat 1.9, 74 h", "in_short": "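Bloodstream T. b. brucei AnTat 1.9 grown at 37 °C, 5% CO₂ in MEM with Earle's salts plus mercaptoethanol, L-cysteine, bathocuproine sulfate and 20% heat-inactivated horse serum. Seeded at 2000 parasites/100 µL and exposed in duplicate to compounds in DMSO for 69 h. Alamar Blue then added for 5 h, fluorescence read at ex 530/em 590 nm. EC50 by nonlinear regression from three independent experiments.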"}, "[15]": {"experiment": "Clearance in Swiss albino mouse at 100 mg/kg, po", "type": "ADME, organism-based", "conditions": "in vivo", "in_short": "as §2"}, "[16]": {"experiment": "Genotoxicity in Salmonella typhimurium at 0.25 mM incubated for 48 hrs by Ames test", "type": "toxicity", "conditions": "salmonella enterica subsp. enterica serovar typhimurium, 250 µM", "in_short": "as §3"}, "[17]": {"tested_on": "Trypanosoma brucei brucei", "experiment": "Antitrypanosomal activity against bloodstream form of Trypanosoma brucei brucei S427 trypomastigotes overexpressing NTR incubated for 72 hrs", "type": "functional, organism-based", "conditions": "S427, 72 h", "in_short": "as §4"}, "[18]": {"experiment": "Half life in Swiss albino mouse plasma at 100 mg/kg, po", "type": "ADME, organism-based", "in_short": "as §2"}, "Leishmania donovani [19]": {"tested_on": "Leishmania donovani", "experiment": "Antileishmanial activity against Leishmania donovani BOB (MHOM/SD/62/1S-CL2D) promastigotes overexpressing NTR2 incubated for 72 hrs by resazurin dye based assay", "type": "functional, organism-based", "in_short": "as §1"}, "Leishmania donovani [20]": {"tested_on": "Leishmania donovani", "experiment": "Antileishmanial activity against Leishmania donovani MHOM/IN/00/DEVI promastigotes assessed as inhibition of metabolic activity measured after 72 hrs by MTT assay", "type": "functional, organism-based", "in_short": "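L. donovani MHOM/IN/00/DEVI promastigotes grown in Schneider's medium with 20% FCS at 27 °C. Log-phase parasites at 10⁶/mL were exposed in duplicate to serial compound concentrations in DMSO (final <0.5%) for 72 h at 27 °C. MTT was added for 4 h and absorbance read at 570 nm. EC50 from non-linear regression, mean of at least three independent experiments.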"}, "Leishmania donovani [21]": {"tested_on": "Leishmania donovani", "experiment": "Antileishmanial activity against Leishmania donovani BOB (MHOM/SD/62/1S-CL2D) promastigotes overexpressing NTR1 incubated for 72 hrs by resazurin dye based assay", "type": "functional, organism-based", "in_short": "as §1"}, "Albumin": {"target": "Albumin (Homo sapiens, UniProt P02768)", "sequence (P02768 whole entry)": "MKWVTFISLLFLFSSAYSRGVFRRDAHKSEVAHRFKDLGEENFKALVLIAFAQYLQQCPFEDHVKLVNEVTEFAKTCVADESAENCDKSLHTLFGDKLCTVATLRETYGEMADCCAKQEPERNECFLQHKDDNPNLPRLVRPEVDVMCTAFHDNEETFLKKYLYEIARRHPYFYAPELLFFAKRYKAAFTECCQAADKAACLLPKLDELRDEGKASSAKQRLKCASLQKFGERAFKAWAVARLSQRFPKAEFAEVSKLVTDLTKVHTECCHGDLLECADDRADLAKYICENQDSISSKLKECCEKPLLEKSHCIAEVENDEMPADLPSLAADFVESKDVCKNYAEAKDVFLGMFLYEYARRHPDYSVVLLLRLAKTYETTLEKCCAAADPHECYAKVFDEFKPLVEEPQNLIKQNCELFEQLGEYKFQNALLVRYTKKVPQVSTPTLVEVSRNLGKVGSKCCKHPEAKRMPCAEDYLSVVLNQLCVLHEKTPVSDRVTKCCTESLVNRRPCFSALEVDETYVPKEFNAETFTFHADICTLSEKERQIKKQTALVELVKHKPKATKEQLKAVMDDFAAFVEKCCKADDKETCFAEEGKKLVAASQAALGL", "experiment": "Protein binding to human albumin by LC-MS analysis", "type": "ADME", "conditions": "read-out: PB (converted)", "in_short": "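Plasma spiked with compound was dialysed at 37 °C in triplicate against phosphate buffer pH 7.2 for 4 h at 300 rpm. Both compartments were sampled and quantified by LC-MS using propranolol as internal standard. Unbound fraction taken from the plasma and buffer peak ratios; recovery checked with a non-incubated spiked plasma.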"}}}
{"molecule": "O=[N+]([O-])c1c(CS(=O)(=O)c2ccccc2)nc2c(C#CCCO)cc(Cl)cn12", "values": [{"measurement": "half-life", "setting": "[1]", "result": 16, "unit": "min"}, {"measurement": "EC50", "setting": "Leishmania donovani [2]", "result": 21.4, "unit": "µM"}, {"measurement": "CC50 at 72 h", "setting": "[3]", "result": "> 125", "unit": "µM"}, {"measurement": "Papp at 4 h", "setting": "[4]", "result": 34.6, "unit": "×10⁻⁶ cm/s"}, {"measurement": "solubility thermodynamic", "setting": "[5]", "result": 70.7, "unit": "µM"}, {"measurement": "AUC(0-inf)", "setting": "[6]", "result": 1430, "unit": "ng·h/mL"}, {"measurement": "Activity", "setting": "[7]", "result": "Toxic"}, {"measurement": "CC50", "setting": "THP-1", "result": "> 100", "unit": "µM"}, {"measurement": "EC50", "setting": "Trypanosoma cruzi", "result": 1.2, "unit": "µM"}, {"measurement": "selectivity ratio", "setting": "[8]", "result": "> 16.9"}, {"measurement": "selectivity ratio", "setting": "[9]", "result": "> 1790"}, {"measurement": "Activity", "setting": "HepG2", "result": "Non-Toxic"}, {"measurement": "Tmax", "setting": "[10]", "result": 49.8, "unit": "min"}, {"measurement": "EC50", "setting": "[11]", "result": 0.124, "unit": "µM"}, {"measurement": "solubility", "setting": "[12]", "result": "Insoluble"}, {"measurement": "Cmax", "setting": "[13]", "result": 394, "unit": "ng/mL"}, {"measurement": "EC50", "setting": "[14]", "result": 0.07, "unit": "µM"}, {"measurement": "CL/F", "setting": "[15]", "result": 0.0407, "unit": "mL/min"}, {"measurement": "Activity", "setting": "[16]", "result": "Toxic"}, {"measurement": "EC50", "setting": "[17]", "result": 0.0265, "unit": "µM"}, {"measurement": "half-life", "setting": "[18]", "result": 601, "unit": "min"}, {"measurement": "EC50", "setting": "Leishmania donovani [19]", "result": 24.5, "unit": "µM"}, {"measurement": "EC50", "setting": "Leishmania donovani [20]", "result": 7.4, "unit": "µM"}, {"measurement": "EC50", "setting": "Leishmania donovani [21]", "result": 0.5, "unit": "µM"}, {"measurement": "fraction unbound", "setting": "Albumin", "result": 0.015}]}
